Reference: ChEMBL document CHEMBL1123157, “Thromboxane synthetase inhibitors and antihypertensive agents. 1. N-[(1H-imidazol-1-yl)alkyl]aryl amides and N-[(1H-1,2,4-triazol-1-yl)alkyl]aryl amides” (J Med Chem, 1986)
Activity calls are given as the source filed them.

Assays:
Rattus norvegicus [1] = experiment: Antihypertensive activity in spontaneously hypertensive rats tested at 100 mg/kg po/day for 2 days; type: functional, organism-based; set-up: dose 100 mg/kg
Outline: (§1)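 Male 16-week-old Okamoto SHR (mean arterial pressure about 170 mmHg), 1-3 rats per compound. Given by gavage in 2% preboiled starch (50 mg/mL), 100 mg/kg or less, with 0.9% NaCl load (25 mL/kg). Second dose without saline 24 h later. Mean arterial pressure measured 28 h after first dose. Active if ≤116 mmHg in one rat or mean ≤122 mmHg in two.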

[2] = biological target: T1, Thromboxane-A synthase (Rattus norvegicus) (UniProt P49430); experiment: Inhibitory activity for thromboxane synthetase determined by TXB2 levels in platelets from spontaneously hypertensive rats.; set-up: concentration or dose not given beside the values; settings: concentration not given here
T1 sequence (whole entry): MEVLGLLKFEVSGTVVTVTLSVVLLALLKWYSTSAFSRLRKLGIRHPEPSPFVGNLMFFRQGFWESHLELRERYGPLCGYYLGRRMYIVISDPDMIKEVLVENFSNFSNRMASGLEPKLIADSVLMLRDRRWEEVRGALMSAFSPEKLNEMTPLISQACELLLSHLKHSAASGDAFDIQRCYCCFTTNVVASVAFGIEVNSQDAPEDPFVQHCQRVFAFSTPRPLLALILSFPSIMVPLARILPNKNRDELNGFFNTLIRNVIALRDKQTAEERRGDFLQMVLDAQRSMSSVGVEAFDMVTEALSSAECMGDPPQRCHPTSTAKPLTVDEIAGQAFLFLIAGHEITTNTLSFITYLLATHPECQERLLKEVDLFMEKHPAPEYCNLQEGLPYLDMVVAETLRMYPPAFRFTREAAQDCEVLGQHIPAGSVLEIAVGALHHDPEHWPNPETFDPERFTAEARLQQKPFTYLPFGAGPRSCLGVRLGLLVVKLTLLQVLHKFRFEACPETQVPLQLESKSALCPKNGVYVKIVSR
Outline: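 Washed SHR platelets in oxygenated Krebs phosphate buffer, pH 7.4, 4.5-6.0 × 10^4/μL, incubated with vehicle or drug for 10 min at 37 °C. Stopped with ice and citric acid. Supernatant TXB2 measured by RIA; TXB2 in boiled controls subtracted; % inhibition calculated. IC50 read graphically from % inhibition vs log concentration; single-point screen at 10^-4 M.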

Rattus norvegicus [3] = experiment: Antihypertensive activity in spontaneously hypertensive rats at 100 mg/kg po/day for 2 days; type: functional, organism-based; set-up: dose 100 mg/kg; outline: as §1

Row | Structure (SMILES) | inhibition [2] [%] | Activity (Rattus norvegicus [1]) | Activity (Rattus norvegicus [3])
1 | Nc1ccc(Cl)cc1C(=O)NCCCn1ccnc1 | 96 | – | Active
2 | O=C(NC/C=C/Cn1ccnc1)c1ccc(C(F)(F)F)cc1 (stereo in doubt; 54) | 95 | inactive | –
3 | COc1cc(C(=O)NCCCn2cncn2)cc(OC)c1OC | 64 | inactive | –
4 | CNc1ccccc1C(=O)NCCCn1ccnc1 | 57 | inactive | –
5 | O=C(COc1ccc(Cl)cc1)NCCCn1cncn1 | 56 | inactive | –
6 | COc1cc(C(=O)NCCCn2ccnc2)cc(OC)c1OC | 100 | inactive | –
7 | O=C(NCCCn1ccnc1)c1ccc(F)cc1 | 87 | inactive | –
8 | Cc1cn(CCCNC(=O)c2ccc(I)cc2)cn1 | 99 | inactive | –
9 | CCCCOc1ccc(C(=O)NCCCn2cncn2)cc1 | 71 | inactive | –
10 | CCNc1ccccc1C(=O)NCCCn1ccnc1 | 86 | inactive | –
11 | O=C(NCCCCn1cncn1)c1ccc(C(F)(F)F)cc1 | 38 | inactive | –
12 | O=C(O)c1ccccc1C(=O)NCCCCn1ccnc1 | 50 | inactive | –
13 | O=C(NCCCn1cncn1)c1cccc(Cl)c1 | 86 | inactive | –
14 | O=C(NCCn1ccnc1)c1ccc(Cl)c(Cl)c1 | 59 | inactive | –
15 | O=C(NCCCCCn1cncn1)c1ccc(Br)cc1 | 81 | inactive | –
16 | CC(CCNC(=O)c1ccc(Cl)cc1)n1ccnc1 (configuration not stated) | 96 | inactive | –
17 | O=C(NCCCn1ccnc1)C1CC1c1ccccc1 (configuration not stated) | 100 | inactive | –
18 | O=C(NCCCCCn1cncn1)c1ccc(Cl)cc1 | 79 | inactive | –
19 | O=C(NCCCCn1cncn1)c1ccc(Cl)cc1 | 52 | inactive | –
20 | O=C(NCCCn1ccnc1)c1ccccc1F | 84 | inactive | –
21 | CCc1nccn1CCCNC(=O)c1ccc(Cl)cc1 | 32 | inactive | –
22 | O=C(NCCCCn1cncn1)c1ccccc1-c1ccccc1 | 89 | inactive | –
23 | CCCCOc1ccc(C(=O)NCCCn2ccnc2)cc1 | 75 | inactive | –

Row | Structure (SMILES) | inhibition [2] [%] | Activity (Rattus norvegicus [1]) | Activity (Rattus norvegicus [3])
24 | O=C(NCCCn1ccnc1)c1ccc(Cl)c(Cl)c1 | 93 | inactive | –
25 | O=C(NCCCCn1ccnc1)c1ccccc1 | 91 | inactive | –
26 | CN(C)c1ccc(C(=O)NCCCn2ccnc2)cc1 | 93 | inactive | –
27 | CC(CNC(=O)c1ccc(Cl)c(Cl)c1)Cn1ccnc1 (configuration not stated) | 86 | inactive | –
28 | O=C(CCc1ccccc1)NCCCn1ccnc1 | 64 | inactive | –
29 | Cc1nccn1CCCNC(=O)c1ccc(Cl)c(Cl)c1 | 82 | inactive | –
30 | O=C(NCCCn1cncn1)c1ccc(C(=O)c2ccccc2)cc1 | 65 | inactive | –
31 | Cc1cn(CCCNC(=O)c2cccc(Br)c2)cn1 | 93 | inactive | –
32 | O=C(NCCCCn1cncn1)c1ccc(Br)cc1 | 88 | inactive | –
33 | O=C(NCCCn1ccnc1)C(=O)c1ccccc1 | 80 | inactive | –
34 | O=C(NCCCCCCCCn1ccnc1)c1ccc(Br)cc1 | 100 | – | –
35 | O=C(O)c1ccccc1C(=O)NCCCn1cncn1 | 23 | inactive | –
36 | O=C(Cc1ccc(F)cc1)NCCCn1ccnc1 | 33 | inactive | –
37 | O=C(COc1ccccc1)NCCCn1ccnc1 | 86 | inactive | –
38 | Cc1ccc(C(=O)NCCCn2ccnc2)cc1 | 83 | inactive | –
39 | O=C(NCCCn1cncn1)c1ccc(Cl)cc1 | 16 | inactive | –
40 | CC(CCNC(=O)c1ccc(C(F)(F)F)cc1)n1ccnc1 (configuration not stated) | 94 | inactive | –
41 | O=C(NCCCn1ccnc1)c1ccccc1Br | 50 | inactive | –
42 | O=C(NCCCn1cncn1)c1ccc(Br)cc1 | 40 | inactive | –
43 | O=C(NCCCn1cncn1)c1ccccc1F | 25 | inactive | –
44 | O=C(NC/C=C/Cn1ccnc1)c1ccc(Cl)cc1 (stereo in doubt; 52) | 91 | inactive | –
45 | O=C(NCCCn1cncn1)c1cccc(C(F)(F)F)c1 | 71 | inactive | –
46 | O=C(NCCCn1cncn1)c1ccc(F)cc1 | 67 | inactive | –

Second part, led by results:

Row | inhibition [2] [%] | Structure (SMILES) | Activity (Rattus norvegicus [1]) | Activity (Rattus norvegicus [3])
47 | 0 | O=C(NCCn1cncn1)c1ccc(Br)cc1 | inactive | –
48 | 64 | Cc1nccn1CCCNC(=O)c1cccc(Br)c1 | inactive | –
49 | 85 | O=C(NCCCn1cncn1)c1cccc(Br)c1 | inactive | –
50 | 100 | O=C(NCCCCCn1ccnc1)c1ccc(Br)cc1 | inactive | –
51 | 0 | O=C(Cc1cccc(Cl)c1)NCCCn1cncn1 | inactive | –
52 | 100 | O=C(NCCCn1ccnc1)c1ccccc1Cl | inactive | –
53 | 65 | O=C(NCCCn1cncn1)c1ccccc1-c1ccccc1 | inactive | –
54 | 75 | CC(=O)Nc1ccc(C(=O)NCCCn2cncn2)cc1 | inactive | –
55 | 75 | Cc1nccn1CCCNC(=O)c1cccc(C(F)(F)F)c1 | inactive | –
56 | 82 | O=C(O)c1ccccc1C(=O)NCCCn1ccnc1 | inactive | –
57 | 70 | COc1ccc(C(=O)NCCCn2cncn2)cc1 | inactive | –
58 | 98 | O=C(O)c1ccc(OCCn2ccnc2)cc1 | – | –
59 | 59 | Cc1nccn1CCCNC(=O)c1cccc(Cl)c1 | inactive | –
60 | 96 | O=C(NCCCn1ccnc1)c1ccccc1 | inactive | –
61 | 47 | O=C(/C=C/c1ccc(Cl)cc1)NCCCn1cncn1 | inactive | –
62 | 80 | CS(=O)(=O)c1ccc(C(=O)NCCCn2ccnc2)cc1 | inactive | –
63 | 99 | CC(=O)Nc1ccc(C(=O)NCCCn2ccnc2)cc1 | inactive | –
64 | 82 | O=C(NCCCCn1cncn1)c1ccc(Cl)c(Cl)c1 | inactive | –

Row | inhibition [2] [%] | Structure (SMILES) | Activity (Rattus norvegicus [1]) | Activity (Rattus norvegicus [3])
65 | 96 | O=C(NCCCn1ccnc1)c1cccc(F)c1 | inactive | –
66 | 90 | CC(=O)c1ccc(C(=O)NCCCn2ccnc2)cc1 | inactive | –
67 | 100 | O=C(NCCCCn1ccnc1)c1ccc(Cl)c(Cl)c1 | inactive | –
68 | 93 | CC(CCNC(=O)c1cccc(Cl)c1)n1ccnc1 (configuration not stated) | inactive | –
69 | 100 | O=C(NC/C=C/Cn1ccnc1)c1ccc(Cl)cc1 (stereo in doubt; 51) | inactive | –
70 | 87 | O=C(NCCCCn1cncn1)c1cccc(Cl)c1 | inactive | –
71 | 100 | CC(CNC(=O)c1ccc(Cl)cc1)Cn1ccnc1 (configuration not stated) | inactive | –
72 | 86 | CC(C)(C)c1ccc(C(=O)NCCCn2cncn2)cc1 | inactive | –
73 | 72 | O=C(NCCCn1cncn1)c1cccc([N+](=O)[O-])c1 | inactive | –
74 | 100 | O=C(NCCCn1ccnc1)c1ccc(C(=O)c2ccccc2)cc1 | inactive | –
75 | 66 | Cc1nccn1CCCNC(=O)c1ccc(Br)cc1 | inactive | –
76 | 100 | O=C(NCCCn1ccnc1)c1ccc(-c2ccccc2)cc1 | inactive | –
77 | 91 | CC(CCNC(=O)c1ccc(Br)cc1)n1ccnc1 (configuration not stated) | inactive | –
78 | 91 | N#Cc1ccc(C(=O)NCCCn2ccnc2)cc1 | inactive | –
79 | 82 | O=C(NCCCn1cncn1)c1cccc(F)c1 | inactive | –
80 | 89 | COc1ccc(C(=O)NCCCn2ccnc2)cc1 | inactive | –
81 | 93 | O=C(NC/C=C/Cn1ccnc1)c1ccc(C(F)(F)F)cc1 (stereo in doubt; 53) | inactive | –
82 | 85 | O=C(COc1ccc(Cl)cc1)NCCCn1ccnc1 | inactive | –
